# Source: ChEMBL document CHEMBL6078712, “Triterpenoid phthalimides as selective anti-cancer agents targeting mitochondrial apoptosis” (Eur J Med Chem, 2025)
# Active and inactive are the calls of the source. The calls are words filed in the database; no cut-off is given here.
# Assays:
# [1] = tested on: CCRF-CEM; experiment: Cytotoxicity against human CCRF-CEM cells assessed as inhibition of cell growth incubated for 72 hrs by MTS assay; format: functional, cell-based
# Procedure, shortened: (§1)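 MTS assay on eight human cancer lines and two non-tumour fibroblast lines. IC50 is the concentration that inhibits cell growth by 50 %. SD typically up to 15 % of the mean.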
# [2] = tested on: CEM-DNR; experiment: Cytotoxicity against human CEM-DNR cells assessed as inhibition of cell growth incubated for 72 hrs by MTS assay; format: functional, cell-based; procedure, shortened: as §1
# [3] = tested on: HCT-116; experiment: Cytotoxicity against human HCT-116 cells assessed as inhibition of cell growth incubated for 72 hrs by MTS assay; format: functional, cell-based; conditions: HCT-116, 72 h; procedure, shortened: as §1
# [4] = tested on: HCT 116 TP53(-/-); experiment: Cytotoxicity against human HCT116-p53-null cells assessed as inhibition of cell growth incubated for 72 hrs by MTS assay; format: functional, cell-based; procedure, shortened: as §1
# [5] = tested on: K562; experiment: Cytotoxicity against human K562 cells assessed as inhibition of cell growth incubated for 72 hrs by MTS assay; format: functional, cell-based; conditions: K562, 72 h; procedure, shortened: as §1
# [6] = Cytotoxicity against human K562-Tax cells assessed as inhibition of cell growth incubated for 72 hrs by MTS assay; format: functional, cell-based; procedure, shortened: as §1
# [7] = tested on: A549; experiment: Cytotoxicity against human A549 cells assessed as inhibition of cell growth incubated for 72 hrs by MTS assay; format: functional, cell-based; conditions: A549, 72 h; procedure, shortened: as §1
# [8] = tested on: U2OS; experiment: Cytotoxicity against human U2OS cells assessed as inhibition of cell growth incubated for 72 hrs by MTS assay; format: functional, cell-based; procedure, shortened: as §1
# [9] = Cytotoxicity against human BJ cells assessed as inhibition of cell growth incubated for 72 hrs by MTS assay; format: toxicity, cell-based; procedure, shortened: as §1
# [10] = Cytotoxicity against human MRC5 cells assessed as inhibition of cell growth incubated for 72 hrs by MTS assay; format: toxicity, cell-based; procedure, shortened: as §1
# [11] = Stability in human plasma assessed as compound remaining at 2 uM incubated for 15 mins by RF-MS analysis; format: ADME, cell-free; conditions: read-out: Stability
# Procedure, shortened: (§2)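 Human plasma stability, plasma protein binding and liver microsome stability, each run in triplicate. Error deviations below 10 %.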
# [12] = Stability in human plasma assessed as compound remaining at 2 uM incubated for 30 mins by RF-MS analysis; format: ADME, cell-free; conditions: read-out: Stability; procedure, shortened: as §2
# [13] = Stability in human plasma assessed as compound remaining at 2 uM incubated for 60 mins by RF-MS analysis; format: ADME, cell-free; conditions: read-out: Stability; procedure, shortened: as §2
# [14] = Stability in human plasma assessed as compound remaining at 2 uM incubated for 120 mins by RF-MS analysis; format: ADME, cell-free; conditions: read-out: Stability; procedure, shortened: as §2
# [15] = Plasma protein binding in human assessed as fraction bound at 10 uM incubated for 4 hrs by rapid equilibrium dialysis based RF-MS analysis; format: ADME, cell-free; conditions: read-out: PPB (converted); procedure, shortened: as §2
# [16] = Metabolic stability in human liver microsomes assessed as parent compound remaining at 2 uM incubated for 15 mins in presence of NADPH by RF-MS analysis; format: ADME, Microsome; conditions: read-out: Stability; procedure, shortened: as §2
# [17] = Metabolic stability in human liver microsomes assessed as parent compound remaining at 2 uM incubated for 30 mins in presence of NADPH by RF-MS analysis; format: ADME, Microsome; conditions: read-out: Stability; procedure, shortened: as §2
# [18] = Metabolic stability in human liver microsomes assessed as parent compound remaining at 2 uM incubated for 60 mins in presence of NADPH by RF-MS analysis; format: ADME, Microsome; conditions: read-out: Stability; procedure, shortened: as §2
# [19] = tested on: CCRF-CEM; experiment: Induction of apoptosis in human CCRF-CEM cells assessed as viable cells at 1 times IC50 incubated for 24 hrs by Annexin V-FITC and PI staining based flow cytometric analysis (reference value: 97.4 %); format: functional
# Procedure, shortened: (§3)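 Washed in Ca2+-containing binding buffer, then stained 15 min at room temperature in the dark with Annexin V-FITC and propidium iodide (PI at half the kit-recommended level). Read at once by flow cytometry with a 488 nm laser, ≥10,000 cells. Debris excluded; quadrants viable, early apoptotic, late apoptotic/necrotic, necrotic. Three independent experiments.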
# [20] = tested on: CCRF-CEM; experiment: Induction of apoptosis in human CCRF-CEM cells assessed as early apoptotic cells at 1 times IC50 incubated for 24 hrs by Annexin V-FITC and PI staining based flow cytometric analysis (reference value: 2.1 %); format: functional; procedure, shortened: as §3
# [21] = tested on: CCRF-CEM; experiment: Induction of apoptosis in human CCRF-CEM cells assessed as late apoptotic cells at 1 times IC50 incubated for 24 hrs by Annexin V-FITC and PI staining based flow cytometric analysis (reference value: 0.4 %); format: functional; procedure, shortened: as §3
# [22] = tested on: CCRF-CEM; experiment: Induction of apoptosis in human CCRF-CEM cells assessed as necrotic cells at 1 times IC50 incubated for 24 hrs by Annexin V-FITC and PI staining based flow cytometric analysis (reference value: 0.4 %); format: functional; procedure, shortened: as §3
# [23] = tested on: CCRF-CEM; experiment: Induction of apoptosis in human CCRF-CEM cells assessed as viable cells at 5 times IC50 incubated for 24 hrs by Annexin V-FITC and PI staining based flow cytometric analysis (reference value: 97.4 %); format: functional; procedure, shortened: as §3
# [24] = tested on: CCRF-CEM; experiment: Induction of apoptosis in human CCRF-CEM cells assessed as early apoptotic cells at 5 times IC50 incubated for 24 hrs by Annexin V-FITC and PI staining based flow cytometric analysis (reference value: 2.1 %); format: functional; procedure, shortened: as §3
# [25] = tested on: CCRF-CEM; experiment: Induction of apoptosis in human CCRF-CEM cells assessed as late apoptotic cells at 5 times IC50 incubated for 24 hrs by Annexin V-FITC and PI staining based flow cytometric analysis (reference value: 0.4 %); format: functional; procedure, shortened: as §3
# [26] = tested on: CCRF-CEM; experiment: Induction of apoptosis in human CCRF-CEM cells assessed as necrotic cells at 5 times IC50 incubated for 24 hrs by Annexin V-FITC and PI staining based flow cytometric analysis (reference value: 0.4 %); format: functional; procedure, shortened: as §3
# [27] = tested on: Mitochondrial membrane; experiment: Induction of mitochondrial membrane potential depolarization in human CCRF-CEM cells assessed as fold increase in fluorescence intensity incubated for 24 hrs by JC-1 staining based flow cytometry; format: cell membranes
# [28] = tested on: CCRF-CEM; experiment: Induction of cell cycle arrest in human CCRF-CEM cells assessed as increase in accumulation of G0/G1 phase at 1 times IC50 incubated for 24 hrs by RNase/PI staining based flow cytometry; format: functional
# Procedure, shortened: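 Propidium iodide staining and flow cytometry with a 488 nm laser, ≥10,000 intact cells. Phase proportions compared with untreated cells; SEM of three independent experiments.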
# [29] = tested on: CCRF-CEM; experiment: Inhibition of DNA synthesis in human CCRF-CEM cells at 1 times IC50 incubated for 24 hrs by BrdU incorporation based flow cytometry; format: functional
# Procedure, shortened: (§4)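 Fixed in ice-cold 70 % ethanol, DNA denatured in 2 M HCl for 30 min, neutralised with borax. Stained with anti-BrdU plus FITC secondary, then PI/RNase A for 1 h. Flow cytometry; % BrdU-positive cells.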
# [30] = tested on: CCRF-CEM; experiment: Inhibition of DNA synthesis in human CCRF-CEM cells at 5 times IC50 incubated for 24 hrs by BrdU incorporation based flow cytometry; format: functional; procedure, shortened: as §4
# [31] = tested on: CCRF-CEM; experiment: Inhibition of RNA synthesis in human CCRF-CEM cells at 1 times IC50 incubated for 24 hrs by BrU incorporation based flow cytometry; format: functional
# Procedure, shortened: (§5)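 Fixed in 1 % paraformaldehyde/0.05 % NP-40 (15 min at room temperature, then 4 °C overnight). Stained with cross-reacting anti-BrdU plus FITC secondary (45 min each), then PI/RNase A. Flow cytometry; % BrU-positive cells.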
# [32] = tested on: CCRF-CEM; experiment: Inhibition of RNA synthesis in human CCRF-CEM cells at 5 times IC50 incubated for 24 hrs by BrU incorporation based flow cytometry; format: functional; procedure, shortened: as §5
# [33] = tested on: CCRF-CEM; experiment: Induction of cell cycle arrest in human CCRF-CEM cells assessed as downregulation of AKT phosphorylation at 1 times IC50 incubated for 24 hrs by Western blotting analysis; format: functional, cell-based
# Procedure, shortened: (§6)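 30 µg protein per lane on SDS-PAGE, transferred to nitrocellulose, blocked in 5 % BSA/TBS-Tween. Primary antibodies overnight at 4 °C (Akt, P-Akt Ser473, STAT-3, caspase-3, PARP, cyclin D, cyclin A, Bcl-xL, Bak, Bid, Bim), then HRP secondary and ECL detection. GAPDH as loading control.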
# [34] = tested on: CCRF-CEM; experiment: Induction of cell cycle arrest in human CCRF-CEM cells assessed as downregulation of AKT phosphorylation at 5 times IC50 incubated for 24 hrs by Western blotting analysis; format: functional, cell-based; procedure, shortened: as §6
# [35] = tested on: CCRF-CEM; experiment: Induction of cell cycle arrest in human CCRF-CEM cells assessed as downregulation of total STAT3 expression at 1 to 5 times IC50 incubated for 24 hrs by Western blotting analysis; format: functional, cell-based; procedure, shortened: as §6
# [36] = tested on: CCRF-CEM; experiment: Induction of cell cycle arrest in human CCRF-CEM cells assessed as downregulation of Cyclin D expression at 1 to 5 times IC50 incubated for 24 hrs by Western blotting analysis; format: functional, cell-based; procedure, shortened: as §6
# [37] = tested on: CCRF-CEM; experiment: Induction of cell cycle arrest in human CCRF-CEM cells assessed as downregulation of Cyclin A expression at 5 times IC50 incubated for 24 hrs by Western blotting analysis; format: functional, cell-based; procedure, shortened: as §6
# [38] = tested on: CCRF-CEM; experiment: Induction of apoptosis in human CCRF-CEM cells assessed as downregulation of caspase-3 expression at 5 times IC50 incubated for 24 hrs by Western blotting analysis; format: functional, cell-based; procedure, shortened: as §6
# [39] = tested on: CCRF-CEM; experiment: Induction of apoptosis in human CCRF-CEM cells assessed as upregulation of BID expression at 1 to 5 times IC50 incubated for 24 hrs by Western blotting analysis; format: functional, cell-based; procedure, shortened: as §6
# [40] = tested on: CCRF-CEM; experiment: Induction of apoptosis in human CCRF-CEM cells assessed as upregulation of BIM expression at 1 to 5 times IC50 incubated for 24 hrs by Western blotting analysis; format: functional, cell-based; procedure, shortened: as §6
smiles,measurement,setting,value
CC(=O)O[C@H]1CC[C@]2(C)[C@H]3CC[C@@H]4[C@H]5[C@H](c6cc7c(c(-c8ccccc8)c6)C(=O)N(c6nccs6)C7=O)CC[C@]5(C(=O)O)CC[C@@]4(C)[C@]3(C)CC[C@H]2C1(C)C,IC50,[1],2.52 µM
same,IC50,[2],30.5 µM
same,IC50,[3],13.1 µM
same,IC50,[4],18.6 µM
same,IC50,[5],21.4 µM
same,IC50,[6],24.5 µM
same,IC50,[7],20.8 µM
same,IC50,[8],16.8 µM
same,IC50 at 72 h,[9],31.7 µM
same,IC50 at 72 h,[10],27.8 µM
same,"remaining at 0.25 h, 2 µM",[11],98%
same,"remaining at 0.5 h, 2 µM",[12],95%
same,"remaining at 1 h, 2 µM",[13],96%
same,"remaining at 2 h, 2 µM",[14],85%
same,"fraction unbound at 4 h, 10 µM",[15],0.425
same,"remaining at 0.25 h, 2 µM",[16],103%
same,"remaining at 0.5 h, 2 µM",[17],104%
same,"remaining at 1 h, 2 µM",[18],98%
same,Activity,[19],92.3%
same,Activity,[20],5.1%
same,Activity,[21],2.6%
same,Activity,[22],0%
same,Activity,[23],90.8%
same,Activity,[24],6%
same,Activity,[25],3.2%
same,Activity,[26],0%
same,Activity,[27],Dose-dependent-effect
same,Activity,[28],Active; Slight Increased Activity Observed
same,inhibition (INH),[29],37.2%
same,inhibition (INH),[30],18.5%
same,inhibition (INH),[31],28%
same,inhibition (INH),[32],36.1%
same,Activity,[33],Active
same,Activity,[34],Active
same,Activity,[35],Active
same,Activity,[36],Active
same,Activity,[37],Active
same,Activity,[38],Active
same,Activity,[39],Active
same,Activity,[40],Active
